Assay results as given in ChEMBL document CHEMBL4393678, “Novel Tetrahydroquinazolinamines as Selective Histamine 3 Receptor Antagonists for the Treatment of Obesity” (J Med Chem, 2019).
The source made the active and inactive calls. No cut-off for these calls is given here.

Tests used:
[1] = target: T1, Muscarinic acetylcholine receptor M1 (Homo sapiens) (UniProt P11229); assay: Antagonist activity at M1R (unknown origin) expressed in HEK293 cells harboring luc2P/NFAT-RE plasmid at 10 uM after 6 to 8 hrs by luciferase reporter gene assay; format: cell-based
T1 sequence (whole entry): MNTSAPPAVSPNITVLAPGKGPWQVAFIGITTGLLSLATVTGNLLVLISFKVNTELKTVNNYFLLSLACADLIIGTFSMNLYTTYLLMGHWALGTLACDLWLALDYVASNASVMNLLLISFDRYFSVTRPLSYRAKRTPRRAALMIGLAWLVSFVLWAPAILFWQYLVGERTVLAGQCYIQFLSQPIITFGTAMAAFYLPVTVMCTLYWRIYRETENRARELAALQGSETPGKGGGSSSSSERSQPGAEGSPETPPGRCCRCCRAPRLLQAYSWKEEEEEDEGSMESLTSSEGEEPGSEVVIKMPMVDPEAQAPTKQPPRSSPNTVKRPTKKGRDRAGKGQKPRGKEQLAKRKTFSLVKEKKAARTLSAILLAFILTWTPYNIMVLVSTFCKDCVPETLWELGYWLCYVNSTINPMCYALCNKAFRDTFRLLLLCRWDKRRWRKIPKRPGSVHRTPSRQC
In short: (§1)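 NFAT-RE luciferase assay in HEK293T cells transiently co-transfected with luc2P/NFAT-RE plasmid and receptor plasmid. Cells plated in DMEM and incubated overnight at 37 °C, 5% CO₂. Compounds and reference ligands applied for 6-8 h. Luciferase read after adding Bright-Glo substrate (1 mg/ml final).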

[2] = target: D(1B) dopamine receptor (Homo sapiens) (UniProt P21918); assay: Antagonist activity at Gs-coupled D5 receptor (unknown origin) expressed in HEK293T cells assessed as reduction in histamine-induced inhibition of forskolin-stimulated cAMP accumulation preincubated for 10 to 15 followed by histamine addition for 10 mins and subsequent forskolin-stimulation by Glo-sensor assay; format: functional, cell-based
Sequence of D(1B) dopamine receptor (Homo sapiens) (P21918 whole entry): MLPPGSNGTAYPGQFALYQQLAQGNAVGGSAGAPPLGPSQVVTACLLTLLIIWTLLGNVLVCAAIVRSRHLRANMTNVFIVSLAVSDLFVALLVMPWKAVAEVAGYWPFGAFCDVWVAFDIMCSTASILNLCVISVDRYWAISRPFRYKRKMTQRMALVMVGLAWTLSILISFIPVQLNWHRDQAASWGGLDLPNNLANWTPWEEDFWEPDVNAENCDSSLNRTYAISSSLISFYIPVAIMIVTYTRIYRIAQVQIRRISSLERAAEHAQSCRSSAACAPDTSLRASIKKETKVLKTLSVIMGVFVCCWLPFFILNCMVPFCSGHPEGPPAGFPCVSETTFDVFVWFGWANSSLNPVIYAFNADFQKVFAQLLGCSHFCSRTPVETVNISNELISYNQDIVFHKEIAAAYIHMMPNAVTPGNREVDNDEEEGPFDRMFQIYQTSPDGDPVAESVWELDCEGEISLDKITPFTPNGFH

[3] = test system: Mus musculus; assay: Anorexic effect in 12 hrs fasted db/db-induced obese C57BL/6J mouse model assessed as reduction in cumulative food intake at 10 mg/kg, po pretreated for 30 mins followed by food addition measured after 4 hrs; format: functional, organism-based
In short: (§2)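 Mice starved 12 h (8:00 am to 8:00 pm) with water available, then housed singly. Compound given orally in 5% gum acacia in normal saline; vehicle group received the same. Cumulative food intake measured over 4 h of the night phase (9:00 pm to 1:00 am), starting 30 min after dosing. Antagonism arms: imitet 5 mg/kg i.p. 30 min before compound, or α-methyl-DL-histidine 20 mg/kg i.p. 2 h before.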

[4] = Protein binding in C57BL/6J mouse plasma by equilibrium dialysis method; format: ADME, cell-free; settings: read-out: PPB (converted)
In short: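 Plasma protein binding and unbound fraction in mouse brain tissue homogenate measured by equilibrium dialysis.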

[5] = target: Histamine H1 receptor (Homo sapiens) (UniProt P35367); assay: Antagonist activity at H1R (unknown origin) expressed in HEK293 cells harboring luc2P/NFAT-RE plasmid at 10 uM after 6 to 8 hrs by luciferase reporter gene assay; format: cell-based; in short: as §1
Sequence of Histamine H1 receptor (Homo sapiens) (P35367 whole entry): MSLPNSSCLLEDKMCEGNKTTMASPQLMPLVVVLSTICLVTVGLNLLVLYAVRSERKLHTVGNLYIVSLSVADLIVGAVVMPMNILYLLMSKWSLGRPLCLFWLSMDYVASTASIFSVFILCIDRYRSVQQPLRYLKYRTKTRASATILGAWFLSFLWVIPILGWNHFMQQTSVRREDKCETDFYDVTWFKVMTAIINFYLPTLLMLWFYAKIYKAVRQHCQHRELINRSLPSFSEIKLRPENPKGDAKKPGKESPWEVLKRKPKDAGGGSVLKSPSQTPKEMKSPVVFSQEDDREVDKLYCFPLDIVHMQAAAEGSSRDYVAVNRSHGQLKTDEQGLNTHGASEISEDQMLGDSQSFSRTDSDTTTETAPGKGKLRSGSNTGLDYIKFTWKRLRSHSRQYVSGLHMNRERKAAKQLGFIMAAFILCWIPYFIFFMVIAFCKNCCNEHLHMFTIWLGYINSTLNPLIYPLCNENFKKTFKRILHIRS

[6] = target: Kappa-type opioid receptor (Homo sapiens) (UniProt P41145); assay: Agonist activity at Gi-coupled KOR (unknown origin) expressed in HEK293T cells assessed as inhibition of forskolin-stimulated cAMP accumulation preincubated for 10 to 15 followed by forskolin-stimulation by Glo-sensor assay; format: functional, cell-based
Sequence of Kappa-type opioid receptor (Homo sapiens) (P41145 whole entry): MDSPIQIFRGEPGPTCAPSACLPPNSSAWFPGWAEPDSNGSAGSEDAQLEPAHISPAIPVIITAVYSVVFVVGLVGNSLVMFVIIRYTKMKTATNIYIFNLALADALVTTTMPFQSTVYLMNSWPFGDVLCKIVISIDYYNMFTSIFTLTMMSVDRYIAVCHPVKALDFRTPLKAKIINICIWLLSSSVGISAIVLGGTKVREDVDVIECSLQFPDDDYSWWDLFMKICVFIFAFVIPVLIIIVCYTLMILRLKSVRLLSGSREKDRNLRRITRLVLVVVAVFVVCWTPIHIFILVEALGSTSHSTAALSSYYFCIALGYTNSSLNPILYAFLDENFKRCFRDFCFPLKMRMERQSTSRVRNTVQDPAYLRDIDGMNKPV

[7] = target: T2, Muscarinic acetylcholine receptor M5 (Homo sapiens) (UniProt P08912); assay: Agonist activity at M5R (unknown origin) expressed in HEK293 cells harboring luc2P/NFAT-RE plasmid at 10 uM after 6 to 8 hrs by luciferase reporter gene assay; format: cell-based; in short: as §1
T2 sequence (whole entry): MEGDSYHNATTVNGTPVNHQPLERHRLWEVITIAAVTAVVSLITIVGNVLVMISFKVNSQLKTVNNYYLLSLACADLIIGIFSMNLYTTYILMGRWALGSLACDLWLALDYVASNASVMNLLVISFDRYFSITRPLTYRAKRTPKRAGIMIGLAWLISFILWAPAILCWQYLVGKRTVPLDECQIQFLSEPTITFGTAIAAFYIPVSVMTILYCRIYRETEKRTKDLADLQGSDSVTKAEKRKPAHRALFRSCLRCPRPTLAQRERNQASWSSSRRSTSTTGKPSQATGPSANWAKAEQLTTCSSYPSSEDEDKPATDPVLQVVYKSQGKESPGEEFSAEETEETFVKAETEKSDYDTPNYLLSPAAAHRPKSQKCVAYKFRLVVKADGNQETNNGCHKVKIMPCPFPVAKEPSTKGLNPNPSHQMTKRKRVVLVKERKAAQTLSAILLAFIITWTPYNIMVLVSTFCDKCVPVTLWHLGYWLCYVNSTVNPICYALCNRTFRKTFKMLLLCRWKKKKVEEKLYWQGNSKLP

[8] = fCmax in C57BL/6J mouse brain by equilibrium dialysis method; format: ADME, tissue-based
In short: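 Unbound brain level derived from brain concentration after 20 mg/kg oral dose, multiplied by unbound fraction from brain-homogenate equilibrium dialysis; given at Cmax and at 4 h.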

[9] = test system: Mus musculus; assay: Anti-obesity activity in 16 hrs fasted db/db-induced obese C57BL/6J mouse model assessed as change in blood LDL level at 20 mg/kg, po measured after 6 weeks; format: functional, organism-based
[10] = Cmax in C57BL/6J mouse brain assessed as 4-(2-Amino-8-methyl-5,6,7,8-tetrahydroquinazolin-4-yl)phenol level at 20 mg/kg, po by LC-MS/MS analysis; format: ADME, organism-based; design: dose 20 mg/kg, route oral; settings: in vivo
In short: (§3)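 Male C57BL/6J mice (6-8 weeks, 20 ± 5 g) fasted overnight (12-16 h) got a single 20 mg/kg oral dose as 2.5 mg/mL suspension in 1% w/v gum acacia; n=5 per time point. Serum and brain (PBS homogenate 1:6 w/v) sampled up to 24 h. Parent and demethylated metabolite quantified by LC-MS/MS after liquid-liquid extraction (C18, MRM, phenacetin internal standard; linear 0.25-200 ng/mL). Two-compartment open model fit.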

[11] = Apparent volume of distribution in C57BL/6J mouse serum at 20 mg/kg, po by LC-MS/MS analysis; format: ADME, organism-based; in short: as §3
[12] = Cmax in C57BL/6J mouse serum at 20 mg/kg, po by LC-MS/MS analysis; format: ADME, organism-based; design: dose 20 mg/kg, route oral; in short: as §3
[13] = test system: Mus musculus; assay: Anorexic effect in 12 hrs fasted db/db-induced obese C57BL/6J mouse model assessed as reduction in cumulative food intake at 20 mg/kg, po pretreated for 30 mins followed by food addition measured after 4 hrs in presence of H3R agonist-imitet; format: functional, organism-based; in short: as §2
[14] = test system: Mus musculus; assay: Anorexic effect in 12 hrs fasted db/db-induced obese C57BL/6J mouse model assessed as reduction in cumulative food intake at 20 mg/kg, po pretreated for 30 mins followed by food addition measured after 4 hrs relative to control; format: functional; design: scale not given: the % may be the effect or the level left; in short: as §2

With `COc1ccc(-c2nc(N)nc3c2CCCC3C)cc1` (racemic) the inhibition [1] was “inactive”, the inhibition [2] was “inactive” and the Activity [3] was “inactive”. The fraction unbound [4] was 0.0424, the inhibition [5] was “inactive” and the inhibition [6] was “inactive”. For the same compound, the Activity [7] was “inactive”, the fCmax [8] was 334.7 nM and the Activity [9] was “inactive”. It also gave a Cmax [10] of 101 ng/g, a Vd/F [11] of 28.5 L/kg and a Cmax [12] of 3360 ng/mL. For the same compound, the Activity [13] was “inactive” and the Activity [14] was 33%.
